Screening results deposited in PubChem BioAssay by several laboratories.
Hits are enriched below; roughly 6.7% of the tested compounds scored in any of these assays.
PREPL inhibitor: PREPL enzyme inhibitors, primary screen, biochemical, fluorescence polarization; Prolyl endopeptidase-like (Homo sapiens), Q4J6C6; recombinant PREPL, fluorescence polarization activity-based probe; inhibition, % at 5.96 µM; 320,000 tested, 0.68% active; AID 2751, 2010; in the data active means inhibition above about 43%
Target sequence (Q4J6C6 whole entry, looked up): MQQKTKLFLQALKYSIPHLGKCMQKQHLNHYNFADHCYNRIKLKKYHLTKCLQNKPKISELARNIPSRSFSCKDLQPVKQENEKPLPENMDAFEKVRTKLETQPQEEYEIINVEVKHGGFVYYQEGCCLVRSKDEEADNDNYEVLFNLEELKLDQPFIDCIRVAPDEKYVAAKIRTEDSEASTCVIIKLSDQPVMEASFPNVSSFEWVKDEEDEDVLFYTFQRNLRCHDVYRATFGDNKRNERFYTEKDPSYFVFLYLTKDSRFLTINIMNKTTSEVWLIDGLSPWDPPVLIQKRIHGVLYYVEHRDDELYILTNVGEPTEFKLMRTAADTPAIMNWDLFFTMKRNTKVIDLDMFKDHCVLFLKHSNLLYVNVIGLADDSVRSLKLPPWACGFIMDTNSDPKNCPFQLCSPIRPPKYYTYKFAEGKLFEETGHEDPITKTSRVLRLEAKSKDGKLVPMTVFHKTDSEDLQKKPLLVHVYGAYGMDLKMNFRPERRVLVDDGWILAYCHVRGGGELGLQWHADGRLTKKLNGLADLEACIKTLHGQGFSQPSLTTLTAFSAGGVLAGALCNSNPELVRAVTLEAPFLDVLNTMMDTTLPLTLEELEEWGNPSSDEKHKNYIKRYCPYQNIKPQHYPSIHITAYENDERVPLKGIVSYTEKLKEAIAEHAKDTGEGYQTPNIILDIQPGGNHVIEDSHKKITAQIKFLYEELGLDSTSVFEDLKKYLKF
Beta cell apopt: inhibitors of cytokine-induced beta cell apoptosis, primary screen, luminescence. 300,000 tested, 0.8% active. protection from apoptosis, % (concentration not given with the values). INS-1E cytokine-induced death, ATP luminescence, 48 h; percent of positive-control rescue, neutral wells zero. AID 435005, 2010;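 active means Every replicate reaches about 75%, or at least half do and their mean reaches it too, limit read from the data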;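 further: higher means more ATP so stronger rescue from cytokine killing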
CSC inhib: cancer stem cell viability inhibitors, primary screen, luminescence | cancer stem cell-like cells viability | inhibition, % at 7.5 µM | 300,000 tested, 1.1% active | AID 2717, 2010; in the data active means inhibition above about 75%; tested in HMLE shEcad cells
T cruzi inh: inhibitors of intracellular T. cruzi growth, primary screen, luminescence, NIH3T3 host cells. 300,000 tested, 1.4% active. T. cruzi beta-gal in NIH3T3, 90 h. AID 1885, 2009. inhibition, % (no concentration beside the values);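 active means mean inhibition across valid replicates above about 55%, limit read from the data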;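 further: signal also drops with host cell toxicity which is not excluded here; higher percent means less beta-gal luminescence so fewer parasites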
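Material: NIH/3T3 host cells with β-galactosidase reporter T. cruzi; Input: 5,000 host fibroblasts per well; Medium: DMEM, 2% fetal bovine serum; Compound: 50 nL DMSO compound solution per well; Schedule: 3 h host attachment, then at least 90 h co-culture; Detection: luminescent β-galactosidase signal after 60 min lysis.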
NR3A LBD binder: binders of NR3A ligand-binding domain, primary screen, biophysical, differential scanning fluorimetry, uHTS; Glutamate receptor ionotropic, NMDA 3A (GRIN3A) ligand-binding domain; NR3A LBD differential scanning fluorimetry, Tm shift; 0% = protein alone, 100% = glycine-bound protein; Tm shift relative to glycine control, % at 25 µM; 340,000 tested, 2.5% active; AID 1259313, 2017;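 active means melting temperature shift of at least 10% of the positive control shift, at one fixed dose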
CHOP inh: inhibitors of CHOP promoter induction, primary screen, cell-based, unfolded protein response, luciferase reporter. CHO-K1 CHOP-promoter luciferase, tunicamycin-induced, 15-18 h. inhibition, % at 10 µM. 220,000 tested, 3.8% active. AID 2732, 2010;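 active means compounds that reduced the stress-induced luciferase reporter signal by more than about 70% of percent inhibition, limit read from the data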
Large screens that a line does not name were inactive.

Nc1ccccc1N=Cc1ccc(-c2cccc(Cl)c2)o1	CSC inhib 77, NR3A LBD binder 22
Cc1ccc(C)c(Cn2nnc3c(=O)[nH]c(C4CCN(S(=O)(=O)c5ccc(S(=O)(=O)NC6CC6)cc5)CC4)nc32)c1	NR3A LBD binder 12 (no result: Beta cell apopt, CHOP inh)
CC(C)(O)CC[C@H](OC(=O)c1ccccc1)[C@](C)(O)[C@H]1CC[C@@]2(O)C3=CC(=O)[C@@H]4C[C@@H](O)[C@H](O)C[C@]4(C)C3CC[C@]12C (some centres undefined)	none (no result: CHOP inh)
COc1ccc(NC(=S)NNC(=O)CNc2ccc(Cl)cc2)cc1	NR3A LBD binder 12
O=C(N/N=C\c1ccc(F)cc1)c1cc(OCC(F)(F)F)ccc1OCC(F)(F)F	none
CN1/C(=C\C(=O)c2ccco2)C(C)(C)c2ccccc21	Beta cell apopt 99.3
O=c1[nH]c(CSc2nc3ccccc3o2)nc2c1cnn2-c1ccccc1	CHOP inh 74
COc1ccc(/C=N/NC(=O)Cc2csc(Nc3cccc(C(F)(F)F)c3)n2)cc1C	NR3A LBD binder 22, CHOP inh 81
CSCCC1NC2(C(=O)Nc3c(Cl)cccc32)[C@@H]2C(=O)N(C3CCCC3)C(=O)[C@H]12 (some centres undefined)	none
Cc1cc2nc(CSc3ccccc3)cc(=O)n2[nH]1	none (no result: Beta cell apopt)
O=C1C=C(Nc2ccccc2O)c2ccccc2C1=O	Beta cell apopt 113, CSC inhib 99
C[C@H](CO)N1C[C@H](C)[C@@H](CN(C)S(=O)(=O)c2ccc(F)cc2)Oc2ccc(NC(=O)Nc3ccccc3)cc2C1=O	none (no result: T cruzi inh, CHOP inh)
c1ccc(Nc2nc3ccccc3n3nnnc23)cc1	none
O=[N+]([O-])c1cc(-c2ccccc2)cc([N+](=O)[O-])c1O	none (no result: PREPL inhibitor, Beta cell apopt, CSC inhib, T cruzi inh, CHOP inh)
COc1ccc(S(=O)(=O)N2CCOCC2)cc1NC(=O)c1ccc(S(=O)(=O)N(C)c2ccccc2OC)cc1	none (no result: PREPL inhibitor, Beta cell apopt, CSC inhib, T cruzi inh, CHOP inh)
Cc1ccc2c(c1)C1CN(C)CCC1N2C(=O)c1ccc(Cl)c(S(=O)(=O)N2CCOCC2)c1 (centres undefined)	T cruzi inh 60.5
Cc1cc2nc(-c3ccccc3O)[nH]c2cc1C	NR3A LBD binder 27 (no result: PREPL inhibitor, Beta cell apopt, CSC inhib, T cruzi inh, CHOP inh)
NC(=O)c1c(NC(=O)C2c3ccccc3Oc3ccccc32)sc2c1CCCCC2	CHOP inh 73.8
Cc1ccc(NC(=O)c2ccccc2)cc1	none
CCOC(=O)c1c(SCCN2CCCCC2)n(-c2ccccc2)c(=S)n(-c2ccccc2)c1=O	none (no result: PREPL inhibitor, Beta cell apopt, CSC inhib, T cruzi inh, CHOP inh)
CCCSc1nsc(NC(=O)C(c2ccccc2)c2ccccc2)n1	CSC inhib 121.6, NR3A LBD binder 17.9, CHOP inh 92.7
Cc1cccc(C)c1NC(=O)CNC(=O)C1CC(=O)N(Cc2ccccc2)C1 (centres undefined)	none (no result: CHOP inh)
Cc1ccc(OCCCCn2ccnc2)c(Cl)c1	T cruzi inh 61.1
O=C(NNC(=O)c1ccccc1OCc1ccccc1)c1ccccc1F	NR3A LBD binder 10 (no result: CHOP inh)
CC(=O)c1cccc(NC(=O)/C=C/c2ccc([N+](=O)[O-])s2)c1	T cruzi inh 55.9, NR3A LBD binder 10.1, CHOP inh 74.2 (no result: PREPL inhibitor, Beta cell apopt, CSC inhib)
O=C(NCc1nc2ccccc2[nH]1)C1=C[C@@H](c2ccc3c(c2)OCO3)C[C@@H](OCc2ccc(CO)cc2)O1	none (no result: PREPL inhibitor, Beta cell apopt, CSC inhib, NR3A LBD binder)
CCCCCn1c(=O)[nH]c2cc(C(=O)N3CCN(Cc4ccc5c(c4)OCO5)CC3)ccc2c1=O	CHOP inh 81.6
COc1ccc(-n2nc3ccc(NS(C)(=O)=O)cc3n2)cc1Cl	NR3A LBD binder 22 (no result: T cruzi inh)
Cc1ccc(C(CNS(=O)(=O)c2ccc(Cl)cc2)N2CCN(C)CC2)cc1 (centres undefined)	none (no result: CSC inhib, CHOP inh)
CC1CCc2sc(C(=O)OC(C)C(=O)Nc3ncc(Cl)cc3Cl)cc2C1 (centres undefined)	CHOP inh 90 (no result: NR3A LBD binder)
Cc1ccc(S(=O)(=O)N2CCOCC2)cc1C(=O)OCC(=O)c1c(N)n(C)c(=O)n(C)c1=O	none (no result: T cruzi inh, CHOP inh)
COc1cc(NC(=O)c2ccco2)c(OC)cc1NC(=O)Nc1cccc(Cl)c1	T cruzi inh 57, NR3A LBD binder 22
Cn1c(-c2cccc([N+](=O)[O-])c2)cnc1NCc1ccc(C#N)cc1	none
Cn1c(/C=C/c2ccc([N+](=O)[O-])o2)nc2ccccc2c1=O	Beta cell apopt 106, CSC inhib 110, T cruzi inh 67 (no result: CHOP inh)
c1ccc(Cn2nnnc2C(c2cccs2)N2CCc3ccccc3C2)cc1 (centres undefined)	NR3A LBD binder 16, CHOP inh 76
COc1ccc(-c2c(-c3cc(OC)cc(OC)c3)n(C)c3ccc(-c4ccc5[nH]ccc5c4)cc23)cc1	none (no result: T cruzi inh, CHOP inh)
S=C(Nc1ccc(Cl)cc1)c1nc2ccccc2s1	none (no result: Beta cell apopt)
Cc1ccc(S(=O)(=O)Nc2cccc(C(=O)N3CCC(C(N)=O)CC3)c2)cc1	none (no result: Beta cell apopt, CSC inhib, T cruzi inh, CHOP inh)
O=C(NC1CCCCC1)C(c1ccco1)N(CCc1ccccc1)C(=O)C(F)(F)F (centres undefined)	none
Clc1ccc(CSc2ccc(-c3ccco3)nn2)cc1	none (no result: CSC inhib)
CC12CC3CC(C)(C1)CC(C(=O)N1CCN(C(=O)c4ccco4)CC1)(C3)C2	none (no result: CHOP inh)
Cc1ccc(C(=O)O[C@H](C(=O)O)[C@H](OC(=O)c2ccc(C)cc2)C(=O)O)cc1 (tested in a mixture with another compound)	none (no result: PREPL inhibitor, Beta cell apopt, CSC inhib, T cruzi inh, NR3A LBD binder)
O=S(=O)(c1ccccc1)c1nc(Nc2cccc(O)c2)sc1Cl	NR3A LBD binder 11 (no result: Beta cell apopt)
CCN1CCN(C(=O)c2ccc(COc3cccc(Cl)c3)o2)CC1	none (no result: CHOP inh)
O=C(/C=C/c1ccccc1F)c1cccc([N+](=O)[O-])c1	NR3A LBD binder 19
CCCCN(C)CCNC(=O)c1nn(-c2ccc(OC)cc2)c(=O)c2c1c1ccccc1n2C	T cruzi inh 60.9
COc1ccc2c(C)cc(SCC(=O)c3ccc4c(c3)OCO4)nc2c1	T cruzi inh 58.6
O=C(CN1CCN(c2ccc(O)cc2)CC1)Nc1ccc2c(c1)OCCCO2	none (no result: T cruzi inh, CHOP inh)
CCOC(=O)C1=C(C)Nc2ccccc2N=C1NC(=O)c1cc(C)on1	none (no result: T cruzi inh, CHOP inh)
O=[N+]([O-])c1cn(-c2nc(-c3ccco3)cc(C(F)(F)F)n2)cn1	T cruzi inh 65
c1ccc(-c2csc3ncnc(NCCCN4CCOCC4)c23)cc1	none
CC(C)NC(=O)c1cc(-n2cnnc2)ccc1Cl	NR3A LBD binder 11 (no result: CSC inhib)
